Dynein cargo inh: blocks dynein driven cargo transport along microtubules; 3617.4 mouse cells, GR-EGFP nuclear translocation imaging; test concentration mostly 20 µM; stimulated with dexamethasone, 1 µM; active compounds read low; z-score, hits read low; hit rate 0.47% among 220,000; AID 1381;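 active = plate z-score of nuclear minus cytoplasmic receptor signal below a set negative limit, without overly bright fluorescence or cell loss, cut at about -3.5 in these data, passing the limit was not always enough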;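 also: z-score of nuclear minus cytoplasmic ring GR-EGFP intensity difference per well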
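Also added: dexamethasone, 1.0 µM final. Medium: tet-free, stripped-serum medium. Detection: fixed, Hoechst-stained cells imaged at 10x for EGFP. Read-out: nuclear-to-cytoplasmic GR-EGFP distribution per well. Times: induction 48 h, compound 1 h, agonist 30 min.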
p-CIP stab down: lowers stability of the mouse p/CIP coactivator protein | decrease of EGFP signal, % at 10 µM | F442A p/CIP-EGFP cells, EGFP fluorescence, 16 h | Q05BA5 | hit rate 0.01% among 290,000;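 active = EGFP signal decrease of at least 30% at 10 µM or well 3 SD below plate mean, unless failing retest; inactive = the rest, including hits failing retest or dose response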
KCC2 mod: KCC2 (human) Cl- transport modulation. KCC2 cells, thallium flux FluoZin-2 fluorescence. AID 1456. hit rate 2.2% among 190,000. B-score of Tl+ flux slope (higher = more flux/activation; lower = inhibition) at 10 µM;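 active = thallium flux slope and its plate-corrected score both differing from the plate sample mean at a set confidence after two filtering rounds, in either direction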;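 also: slope of fluorescence scaled to starting intensity during 10 to 20 s after thallium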
ABCB6 inh MLPCN: inhibitors of human ABC transporter ABCB6 | Q9NP58 | K562-ABCB6 porphyrin accumulation, flow cytometry, 1 h; active compounds read low | fluorescence ratio to DMSO, % at 10 µM | hit rate 0.19% among 360,000 | AID 602162;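 active = fluorescence ratio to DMSO below 75%, the collection mean minus 3 SD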;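 also: signal is porphyrin accumulated inside mitochondria; 100% equals median channel fluorescence of DMSO control wells; lower ratio means ABCB6 inhibition with less porphyrin fluorescence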
V-ATPase pH: alters yeast V-ATPase proton transport; S. cerevisiae, pHLuorin cytosolic pH fluorescence; response, % at 10 µM; hit rate 0.37% among 350,000; AID 504577; in the data active = response mostly above about 7.3%, no sharp cut-off; inactive = mostly below about 5.4%; also: actives read high
* = called active by the depositor. The entries come from a sample that favours hits as a whole.

Results for O=C1NC(Nc2nccs2)(C(F)(F)F)C(=O)N1CCc1ccccc1 (stereo not drawn) ?
Dynein cargo inh: 0.17; p-CIP stab down: -14; KCC2 mod: -2.6*; ABCB6 inh MLPCN: 95; V-ATPase pH: -2

How did Cc1ccc(CCNC(=O)C2CCN(S(=O)(=O)N3CCCCC3)CC2)cc1 do in these assays?
p-CIP stab down: 0; ABCB6 inh MLPCN: 88; V-ATPase pH: 5

Results for CCCc1nc2ccc(Cl)cn2c1Cc1ccc(C)cc1 ?
ABCB6 inh MLPCN: 101

What do the screens show for `CN(C)c1cccc(CNC(=O)c2ccc3sc([C@@H]4O[C@H](CO)[C@H](O)[C@H](O)[C@H]4O)nc3c2)c1`?
ABCB6 inh MLPCN: 102

Results for COCCCn1c(=S)[nH]c2c(sc3ccccc32)c1=O ?
Dynein cargo inh: 3.1; p-CIP stab down: 12; KCC2 mod: 57*; ABCB6 inh MLPCN: 88; V-ATPase pH: -1

What do the screens show for `CC(C)(C)OC(=O)N[C@@H](Cc1ccccc1)c1nnc(S(=O)(=O)Cc2ccccc2)o1`?
Dynein cargo inh: -4.3*; p-CIP stab down: -27; KCC2 mod: -1.1

What do the screens show for `CCc1ccc(/C=C/C(=O)C2C(=O)c3ccccc3C2=O)cc1`?
Dynein cargo inh: 0.35; p-CIP stab down: 6; KCC2 mod: 19*; ABCB6 inh MLPCN: 104; V-ATPase pH: -2

What do the screens show for `COc1cccc(NCc2cc(=O)oc3cc(-c4ccccc4)c(O)cc23)c1`?
Dynein cargo inh: -0.47; p-CIP stab down: 2; KCC2 mod: 0.68; ABCB6 inh MLPCN: 97; V-ATPase pH: 21*

What do the screens show for `CCOC(=O)c1ccc(N=c2sc(C(=O)OC)cc(=O)n2-c2ccc(C(=O)OCC)cc2)cc1`?
Dynein cargo inh: -3.3; p-CIP stab down: 4; KCC2 mod: 0.013; ABCB6 inh MLPCN: 106; V-ATPase pH: -4

What do the screens show for `C/C(=N\NC(=O)c1csc(C)c1C)c1ccc(Cl)s1`?
Dynein cargo inh: -0.41; p-CIP stab down: 8; KCC2 mod: 22*; ABCB6 inh MLPCN: 88; V-ATPase pH: 0

What do the screens show for `CCN=C1S/C(=C/c2ccc(-c3ccc(Cl)cc3C(=O)O)o2)C(=O)N1CC`?
p-CIP stab down: -12; ABCB6 inh MLPCN: 71*; V-ATPase pH: 2

What do the screens show for `O=S(=O)(c1ccccc1)N1CCN(C2CCN(Cc3ccccc3)CC2)CC1`?
Dynein cargo inh: -0.6; p-CIP stab down: -1; KCC2 mod: 1.1; ABCB6 inh MLPCN: 100; V-ATPase pH: 3

How did C=CCn1c(SCC(=O)Nc2ccc3c(c2)CCC3)nc2ccccc2c1=O do in these assays?
Dynein cargo inh: -0.04; p-CIP stab down: 9; KCC2 mod: -0.45; ABCB6 inh MLPCN: 102; V-ATPase pH: 1

Results for COc1ccc(C(=O)c2ccccc2O)c(O)c1 ?
ABCB6 inh MLPCN: 90; V-ATPase pH: -1

How did COc1ccc(NC(=O)c2cc([N+](=O)[O-])ccc2O)cc1 do in these assays?
Dynein cargo inh: -1.3; p-CIP stab down: -14; KCC2 mod: -3.3*; ABCB6 inh MLPCN: 88; V-ATPase pH: -1

How did COC(=O)c1ccc(COc2ccc(CNCc3ccc(Cl)cc3)cc2)cc1 do in these assays?
p-CIP stab down: -15; ABCB6 inh MLPCN: 95; V-ATPase pH: -4

Results for Cc1ccc(C(=O)CC(=O)c2cccc(F)c2)c(O)c1 ?
Dynein cargo inh: -0.18; p-CIP stab down: 10; KCC2 mod: 22*; ABCB6 inh MLPCN: 99; V-ATPase pH: 1

How did CCOC(=O)N1CCC(NC(=O)Cn2ncc3c4ccccc4n(C)c3c2=O)CC1 do in these assays?
Dynein cargo inh: -0.074; p-CIP stab down: 2; KCC2 mod: -2.6*; ABCB6 inh MLPCN: 95; V-ATPase pH: 2

How did Cc1cccc(NC(=O)CCC(=O)c2cccs2)n1 do in these assays?
ABCB6 inh MLPCN: 96; V-ATPase pH: -2

Results for COc1cc(C)c(Cl)cc1S(=O)(=O)N1CCSC1 ?
p-CIP stab down: -23; ABCB6 inh MLPCN: 103; V-ATPase pH: -5

What do the screens show for `CC(=O)Nc1ccc(N=Nc2c(C)[nH]n(C(N)=S)c2=O)cc1`?
Dynein cargo inh: -1; p-CIP stab down: 12; KCC2 mod: 0.12; ABCB6 inh MLPCN: 95; V-ATPase pH: 0

How did CCOC(=O)C1CCN(C(=S)Nc2cc(C)ccc2C)CC1 do in these assays?
Dynein cargo inh: 0.4; p-CIP stab down: -10; KCC2 mod: -0.1; ABCB6 inh MLPCN: 90; V-ATPase pH: 22*

How did CCC1=NN(C(=O)c2ccc(Cl)cc2)C(O)(c2ccccc2)C1 (stereo not drawn) do in these assays?
p-CIP stab down: -5; ABCB6 inh MLPCN: 99; V-ATPase pH: 2

How did CNC(=S)N(Cc1cc2cc(C)ccc2n2nnnc12)CC(C)(C)CN(C)C do in these assays?
p-CIP stab down: -9; ABCB6 inh MLPCN: 94; V-ATPase pH: -2

Results for COc1ccc(/C=N/Nc2nc(C(=O)O)cs2)cc1 ?
p-CIP stab down: -7; ABCB6 inh MLPCN: 100; V-ATPase pH: -2

How did O=C(NC(=S)Nc1cccc2cccnc12)c1ccccc1 do in these assays?
Dynein cargo inh: -0.45; p-CIP stab down: -1; ABCB6 inh MLPCN: 111; V-ATPase pH: 2

How did CCCOc1ccc(C(=O)NNC(=S)NC(=O)CC)cc1 do in these assays?
Dynein cargo inh: -0.24; p-CIP stab down: 13; KCC2 mod: 6.9*; ABCB6 inh MLPCN: 97; V-ATPase pH: 0

What do the screens show for `O=C(c1nnc(Cc2ccc(Cl)cc2)o1)N1CCOCC1`?
Dynein cargo inh: -0.85; p-CIP stab down: 0; KCC2 mod: 0.98; ABCB6 inh MLPCN: 100; V-ATPase pH: -3

How did COc1ccc(CN(C)C(=O)c2ccc3c(=O)n4c(nc3c2)CCC4)cc1 do in these assays?
p-CIP stab down: 2; ABCB6 inh MLPCN: 102; V-ATPase pH: -2

What do the screens show for `Cc1ccc(-c2cc(C(=O)Nc3cccnc3)c3ccccc3n2)o1`?
Dynein cargo inh: -4.4*; p-CIP stab down: -11; ABCB6 inh MLPCN: 102; V-ATPase pH: -6

Results for Cc1ccccc1NC(=S)NC(NC(=O)COc1ccccc1)C(Cl)(Cl)Cl (stereo not drawn) ?
Dynein cargo inh: 2.8; p-CIP stab down: -7; ABCB6 inh MLPCN: 97; V-ATPase pH: 7

What do the screens show for `CC(C)CNC(=S)NC(=O)c1ccc(Cl)cc1Cl`?
Dynein cargo inh: -0.34; p-CIP stab down: -3; KCC2 mod: 39*; ABCB6 inh MLPCN: 100; V-ATPase pH: -3

What do the screens show for `O=C1C=CC(=Nc2cccc3c2C(=O)c2ccccc2-3)O1`?
ABCB6 inh MLPCN: 104; V-ATPase pH: 11*

Results for O=C(/C=C/c1ccccc1)c1ccccn1 ?
Dynein cargo inh: -3.8*; p-CIP stab down: -3; ABCB6 inh MLPCN: 95; V-ATPase pH: -2

Results for Clc1ccccc1-c1nnc2sc(CCc3ccccc3)nn12 ?
Dynein cargo inh: -0.56; p-CIP stab down: -3; KCC2 mod: -3.4*; ABCB6 inh MLPCN: 92; V-ATPase pH: 1

Results for Cc1cc(SCC(=O)NC(=O)NCc2ccco2)nc2ccccc12 ?
Dynein cargo inh: -0.35; p-CIP stab down: 0; KCC2 mod: 0.26; ABCB6 inh MLPCN: 100; V-ATPase pH: 0

High-throughput results deposited in PubChem BioAssay by several laboratories.
